Results published in ChEMBL document CHEMBL1141571, “Design, synthesis, and trypanocidal activity of new aminoadamantane derivatives” (J Med Chem, 2008).
Where a name gives a salt, the structure may show the parent alone.

Tests used:
Trypanosoma brucei [1] = assay: Antitrypanosomal activity against Trypanosoma brucei 427 at pH 7.4; format: functional, organism-based
Procedure, shortened: (§1)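 In vitro assay against bloodstream-form T. brucei grown at pH 7.4. Concentrations inhibiting growth by 50% (IC50) and 90% (IC90) were calculated. Values are the mean of triplicate experiments ± SEM.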

Trypanosoma brucei [2] = assay: Antitrypanosomal activity against Trypanosoma brucei; format: functional, organism-based; procedure, shortened: as §1

Compound	IC50 (Trypanosoma brucei [1]) [nM]	IC90 (Trypanosoma brucei [1]) [nM]	IC50 (Trypanosoma brucei [2]) [nM]
CCCCCCC12CC3CC(CC(C3)/C1=N\NC(N)=S)C2	2810	5640	
CCCCCCC12CC3CC(CC(C3)C1N)C2 (configuration not stated)	1320	1730	
CCCCCCCCCCC12CC3CC(CC(C3)C1NCC)C2 (configuration not stated)	1090	1650	
CCCCCCC12CC3CC(CC(C3)C1NCC)C2 (configuration not stated)	> 2000		
CCCCCCCCC12CC3CC(CC(C3)/C1=N\NC(=N)N)C2	> 6000		
CCCCCCC12CC3CC(CC(C3)/C1=N\NC(=N)N)C2	> 6000		
NC1C2CC3CC(C2)CC1(Cc1ccccc1)C3 (configuration not stated)	2070	2650	
N=C(N)N/N=C1\C2CC3CC(C2)CC1(c1ccccc1)C3	2120	2810	
NC12CC3CC(C1)CC(C1CCCCC1)(C3)C2			520
NC1CCC(C23CC4CC(CC(C4)C2)C3)CC1 (configuration not stated)			330
NCCC12CC3CC(C1)CC(c1ccccc1)(C3)C2			620
NC12CC3CC(CC(C3)C1)C2 [AMANTADINE HYDROCHLORIDE]	> 132000	> 132000	
CC(N)C12CC3CC(CC(C3)C1)C2 (configuration not stated) [RIMANTADINE HYDROCHLORIDE]		14000	

The next lines start with the values.

IC50 (Trypanosoma brucei [1]) [nM]	IC90 (Trypanosoma brucei [1]) [nM]	IC50 (Trypanosoma brucei [2]) [nM]	Compound
800	1060		CCCCCCCCC12CC3CC(CC(C3)C1N)C2 (configuration not stated)
480	670		CCCCCCCCCCC12CC3CC(CC(C3)C1N)C2 (configuration not stated)
420	540		CCCCCCCCCCCCCCC12CC3CC(CC(C3)/C1=N\NC(N)=S)C2
410	470		N=C(N)N/N=C1\C2CC3CC(C2)CC1(Cc1ccccc1)C3
590	1060		CCCCCCCCCCCCC12CC3CC(CC(C3)C1NCC)C2 (configuration not stated)
470	670		CCCCCCCCCCCCC12CC3CC(CC(C3)C1N)C2 (configuration not stated)
840	1300		CCCCCCCCCCCCCCC12CC3CC(CC(C3)/C1=N\NC(=N)N)C2
920	1980		CCCCCCCCCCCCCCC12CC3CC(CC(C3)C1N)C2 (configuration not stated)
90	110		CCCCCCCCCCC12CC3CC(CC(C3)/C1=N\NC(=N)N)C2
